Experimental data published in ChEMBL document CHEMBL1955813, “Synthesis of new troglitazone derivatives: anti-proliferative activity in breast cancer cell lines and preliminary toxicological study” (Eur J Med Chem, 2012).

What was measured:
Hepatocyte = test: Cytotoxicity against human hepatocytes assessed as cell viability up to 50 uM after 90 mins by MTT assay; assay type: cell-based; conditions: 1.5 h
Outline: (§1)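 Cryopreserved primary human hepatocytes, 0.1 × 10⁶ cells/well in DMEM with gentamycin, insulin, 10 µM dexamethasone, 37 °C, 5% CO₂. Equilibrated 30 min with stirring at 900 rpm, then compound or DMSO (0.4%) added, 0.5–100 µM (7 levels), triplicate. After 90 min, MTT added for 30 min at 37 °C; formazan dissolved in DMSO, A595; viability as % of DMSO control.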

[1] = Cmax in human at 600 mg/day; assay type: ADME, organism-based; design: dose 600 mg/day; conditions: plasma
[2] = Cytotoxicity against human hepatocytes assessed as cell viability at 100 uM after 90 mins by MTT assay relative to control; assay type: cell-based, Hepatocyte; conditions: read-out: Activity; outline: as §1
MDA-MB-231 = test: Antiproliferative activity hormone-independent human MDA-MB-231 cells after 24 hrs by luminescent cell viability assay; assay type: functional, cell-based; conditions: MDA-MB-231, 24 h
Outline: (§2)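 Seeded at 8.10⁴ cells/well; after 24 h attachment, medium switched to 1% FCS with 2 mM L-glutamine and compounds added. MCF-7 grown in phenol red DMEM, MDA-MB-231 in L-15 (both 10% FCS, 37 °C). Exposure 24 h; controls 0.1% DMSO. Cells washed, trypsinized, quantified by CellTiter-Glo luminescence. Triplicate; IC50 = concentration halving viable cell number.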

MCF7 = test: Antiproliferative activity hormone-dependent human MCF7 cells after 24 hrs by luminescent cell viability assay; assay type: functional, cell-based; conditions: MCF7, 24 h; outline: as §2
[3] = Ratio of drug level in liver to plasma in rat; assay type: ADME, tissue-based; conditions: liver and plasma

Row | Cmax [1] | IC50 (MDA-MB-231) | IC50 (MCF7) | Kp [3] | SMILES | Activity (Hepatocyte) | viability at 1.5 h, 100 µM [2]
1 | 6.3 µM | 15.7 µM | 35.4 µM | 10 | Cc1c(C)c2c(c(C)c1O)CCC(C)(COc1ccc(CC3SC(=O)NC3=O)cc1)O2 (stereo not drawn) [TROGLITAZONE] | Non-toxic | 52%
2 | – | 6.5 µM | 15.9 µM | – | Cc1c(C)c2c(c(C)c1OC(=O)CCCC[C@@H]1SC[C@@H]3NC(=O)N[C@@H]31)CCC(C)(COc1ccc(CC3SC(=O)NC3=O)cc1)O2 (mixture of isomers) | – | 50%
3 | – | 3.7 µM | 26 µM | – | Cc1c(C)c2c(c(C)c1OC(=O)CCCCCCCNC(=O)CCCC[C@@H]1SC[C@@H]3NC(=O)N[C@@H]31)CCC(C)(COc1ccc(/C=C3\SC(=O)NC3=O)cc1)O2 (stereo partly drawn) | – | 61%
4 | – | 3.2 µM | 13 µM | – | Cc1c(C)c2c(c(C)c1OC(=O)CCCCCCCNC(=O)OC(C)(C)C)CCC(C)(COc1ccc(/C=C3\SC(=O)NC3=O)cc1)O2 (racemic) | Non-toxic | 79%
5 | – | 3.8 µM | 11.2 µM | – | Cc1c(C)c2c(c(C)c1OC(=O)OC(C)(C)C)CCC(C)(COc1ccc(CC3SC(=O)NC3=O)cc1)O2 (racemic) | – | 47%
6 | – | 3.5 µM | 11.2 µM | – | Cc1c(C)c2c(c(C)c1OC(=O)CCCC[C@@H]1SC[C@@H]3NC(=O)N[C@@H]31)CCC(C)(COc1ccc(/C=C3\SC(=O)NC3=O)cc1)O2 (mixture of isomers) | – | 66%
7 | – | > 25 µM | > 50 µM | – | Cc1c(C)c2c(c(C)c1OC(=O)CCC(=O)O)CCC(C)(COc1ccc(CC3SC(=O)NC3=O)cc1)O2 (racemic) | – | 76%
8 | – | 10.8 µM | 12.5 µM | – | Cc1cc(C)c2c(c1C)OC(C)(COc1ccc(/C=C3\SC(=O)NC3=O)cc1)CC2 (racemic) | Non-toxic | 84%
9 | – | 12.3 µM | 20 µM | – | Cc1cc(C)c2c(c1C)OC(C)(COc1ccc(CC3SC(=O)NC3=O)cc1)CC2 (racemic) | – | 66%
10 | – | > 25 µM | > 50 µM | – | Cc1c(C)c2c(c(C)c1OC(=O)CCC(=O)O)CCC(C)(COc1ccc(/C=C3\SC(=O)NC3=O)cc1)O2 (racemic) | – | 54%
11 | – | 3.3 µM | 7.7 µM | – | Cc1c(C)c2c(c(C)c1OC(=O)OC(C)(C)C)CCC(C)(COc1ccc(/C=C3\SC(=O)NC3=O)cc1)O2 (racemic) | – | 75%
12 | – | 5 µM | 3.2 µM | – | Cc1c(C)c2c(c(C)c1OC(=O)CCCCCCCN)CCC(C)(COc1ccc(/C=C3\SC(=O)NC3=O)cc1)O2 (racemic) | – | 57%
13 | – | 16.6 µM | 29.7 µM | – | Cc1c(C)c2c(c(C)c1O)CCC(C)(COc1ccc(/C=C3\SC(=O)NC3=O)cc1)O2 (racemic) | Non-toxic | 63%
14 | – | > 25 µM | > 50 µM | – | CC(=O)NCCNC(=O)CCC(=O)Oc1c(C)c(C)c2c(c1C)CCC(C)(COc1ccc(/C=C3\SC(=O)NC3=O)cc1)O2 (racemic) | – | 75%
